KSHV LANA nucl: inhibitors of KSHV LANA binding to nucleosomes. FITC-LANA1-23 / chicken nucleosome fluorescence polarization; stronger effect = lower value. z-score (no concentration beside the values). 0.3% of 51,000 active;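 active = both repeat wells score below -2 in polarization z-score versus plate sample wells, excluding overly bright wells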
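Test system: purified chicken nucleosomes with FITC-labelled LANA N-terminal peptide (1-23); Input: 240 nM purified chicken nucleosomes (480 nM peptide binding sites), final; Medium: TEN-BT buffer, pH 7.5; Timing: 10–45 min, room temperature; Technique: fluorescence polarization, 480 nm excitation, 535 nm parallel and perpendicular emission; Replication: duplicates.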
Ab BasE inh: inhibitors of Acinetobacter baumannii siderophore enzyme BasE | purified BasE, fluorescence polarization binding displacement | inhibition, % (concentration not given with the values) | 0.1% of 84,000 active | AID 485350; in the data active = inhibition above about 25%, passing the limit was not always enough;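 note: 0% = negative plate control signal and 100% = positive plate control signal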
Numbers without * were called inactive; / = no result shown. Shown is part of a subset that was picked to be rich in hits.

SMILES | KSHV LANA nucl | Ab BasE inh
C=CCN1C(=O)SC(CC(=O)Nc2ccccc2)C1=O (configuration not stated) | -0.18 | -3
COc1ccc(F)cc1CSc1nnc2nc(C)cc(C)n12 | / | 1
CCC(=O)Nn1cnc2c(cnn2-c2ccccc2)c1=O | -2.2* | 0
O=C(/C=C/c1ccccc1)Nc1cccnc1 | / | 36*
O=S1(=O)C=C(Nc2ccccc2)CC1 | 0.13 | 1
COC(=O)CC1C(=O)NCCN1C(=O)C1c2ccccc2Oc2ccccc21 (configuration not stated) | / | 1
N#CC(C(=O)Nc1ccccc1)=C1Nc2ccccc2N1 | / | 31*
O=C(CC1SC(=O)NC1=O)Nc1ccccc1NC(=O)CC1SC(=O)NC1=O (configuration not stated) | 0.052 | 1
COC(=O)c1cc(NC(=O)C2CCCN(S(=O)(=O)N3CCC(C)CC3)C2)cc(C(=O)OC)c1 (configuration not stated) | -1.5 | 1
CN(Cc1ccc(-c2ccc(Cl)cc2)o1)C(=O)CC1Oc2ccccc2NC1=O (configuration not stated) | / | -2
COc1ccccc1/C=C\C=c1/sc2nc(-c3ccco3)nn2c1=O | 1.6 | 1
N#C/C(=C\C=N\Nc1ccccc1)c1nn(-c2ccccc2)c(-n2cccc2)c1C#N | -0.033 | -2
O=C1c2cccc3c(N4CCCCC4)ccc(c23)C(=O)N1c1ccccn1 | -6.2* | 18
COc1cccc(N2CCN(C(=O)c3nn(C)c4c3COc3ccccc3-4)CC2)c1 | -2.3* | 3
O=c1c2cccnc2n(Cc2ccccc2F)c(=O)n1C1CCCCC1 | -0.57 | 0
CCNC(=O)C1CCCN(S(=O)(=O)N(C)c2ccc(F)cc2)C1 (configuration not stated) | 0.82 | 1
Cn1nccc1C(N)c1ccccc1 (configuration not stated) | -0.53 | 26*
O=C(Nc1ccc(N2CCOCC2)cc1)C1c2ccccc2Oc2ccccc21 | / | 1
CCOC(=O)c1cnc2c(C(=O)OC)c[nH]n2c1=O | 1.7 | 0
CCOC(=O)c1ccc(-c2ccc(/C=C(\C#N)C(=O)NCc3cccs3)o2)cc1 | 0.51 | -1
N#C/C(=C\c1ccc(-c2cccc(Cl)c2)o1)C(N)=O | -0.34 | -4
Cc1ccc2c(c1)c1c(n2C)C(C#N)CCC1 (configuration not stated) | -0.56 | 2
O=C(OCc1csc(-c2ccccc2)n1)C1CC(=O)N(Cc2ccco2)C1 (configuration not stated) | / | -1
Nc1ccc2nsnc2c1 | -3.1* | 26
CC(NC(=O)Cn1[nH]c(=O)c2ccccc2c1=O)c1ccc(S(N)(=O)=O)cc1 (configuration not stated) | / | 2
SMILES | KSHV LANA nucl | Ab BasE inh
Cc1cc(=O)n2nc(N(C)CC(=O)NC3CCCc4ccccc43)sc2n1 (configuration not stated) | -2.3* | -1
Cc1cccc(OCC(N)=O)c1 | / | 22
CC(C)CC1C2CN(Cc3ccccc3)CC=C2C(C#N)=C(N)C1(C#N)C#N (configuration not stated) | -1.5 | 15
O=C1CCCC2=C1C(c1cccc(Br)c1)Nc1ccccc1N2 (configuration not stated) | / | -2
Cc1cc(C(=O)Cn2cnnc2C#N)c(C)n1-c1ccc(Br)cc1 | / | 1
O=c1[nH]c2c(s1)C=Nc1cc3ccccc3cc1N2 | -2.3* | 23
O=C(CSc1n[nH]c(Cc2ccccc2)n1)NC1CCCCC1 | -2.4* | 2
O=C(/C=C/c1ccccc1)Nc1ccc(O)cc1 | / | 20
COc1cc(/C=C/C(=O)OCC(=O)Nc2cccc(F)c2)ccc1O | / | 1
Cn1nc(-c2ccc(F)cc2)nc2c(=O)n(C)c(=O)nc1-2 | -4.8* | 36
O=C1c2cccc3c(N4CCOCC4)ccc(c23)C(=O)N1c1ccccc1 | -3.1* | 13
C=CCn1c(=O)[nH]c2nc3cc(N=CN(C)C)ccc3nc2c1=O | -5.8* | 26
Cc1cc(C)nc(Nc2n[nH]c(COc3ccc4ccccc4c3)n2)n1 | 0.26 | -1
CCNc1cc(NCC)c2noc3c2c1C(=O)c1ccccc1-3 | -0.064 | 3
COc1ccc(-c2cc(-c3ccco3)nn2-c2nc(-c3ccc(Cl)cc3)cs2)cc1 | / | -1
Cc1ccc(NC(=O)c2cc3c(=O)n(Cc4ccco4)ccc3nc2C)cc1 | -0.43 | -2
Cc1ccc(OCC(=O)NC2CCC(C)CC2)cc1C (configuration not stated) | / | 1
CCN(CC)C(=O)NCc1ccccn1 | -0.21 | 3
